Reference: ChEMBL document CHEMBL3861960, “Leoligin, the Major Lignan from Edelweiss (Leontopodium nivale subsp. alpinum), Promotes Cholesterol Efflux from THP-1 Macrophages” (J Nat Prod, 2016)
Active and inactive are the calls of the source. No cut-off for these calls is given here.

Legend:
[1] = Upregulation of ABCA1 mRNA expression in human THP1 cells at 10 uM after 24 hrs by qPCR method relative to control; type: functional, cell-based; conditions: THP-1
Procedure, shortened: (§1)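 THP-1 macrophages treated for 24 h with 10 μM compound, 10 μM pioglitazone or DMSO. Total RNA extracted and converted to cDNA; ABCA1 or ABCG1 measured by SYBR Green qPCR and expressed relative to 18S. Mean ± SD of four independent experiments; one-way ANOVA with Bonferroni test against DMSO.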

[2] = Upregulation of ABCG1 mRNA expression in human THP1 cells at 10 uM after 24 hrs by qPCR method relative to control; type: functional, cell-based; conditions: THP-1; procedure, shortened: as §1

For `CCc1ccc(CCOc2ccc(CC3SC(=O)NC3=O)cc2)nc1` (configuration not stated), the Activity [1] was “Active” and the Activity [2] was “Active”.
